Experimental data: ChEMBL document CHEMBL1143367, “Therapeutic index of gramicidin S is strongly modulated by D-phenylalanine analogues at the beta-turn” (J Med Chem, 2009)
*1 amine or outer side, *2 acyl side, *3 side chain or, on linkers, in order; H or OH if unused. Where a SMILES comes first, the peptide text is derived from it. [ ]: non-standard residue; d: D form. X1 = O=C([C@H](N[*:1])C1c2ccccc2-c2ccccc21)[*:2]; d1Nal = N[C@H](Cc1cccc2ccccc12)C(=O)O; d2Nal = N[C@H](Cc1ccc2ccccc2c1)C(=O)O; dTic = O=C(O)[C@H]1Cc2ccccc2CN1; Orn = NCCC[C@H](N)C(=O)O

What was measured:
Details in all cases: defibrinated sheep red blood cells, read-out: TI
[1] = Therapeutic index, ratio of HC50 for defibrinated sheep RBC to MIC50 for colistin-resistant Acinetobacter baumannii 19606R
Method in brief: (§1)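 TI is HC50/MIC50. For HC50, defibrinated sheep erythrocytes were washed in Hank's medium with 20 mM glucose (pH 7.2), held at 2 × 10^7 cells/mL, and incubated 4 h at 37 °C with peptide in triplicate. After centrifugation, hemoglobin release was read at 550 nm.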

[2] = Therapeutic index, ratio of HC50 for defibrinated sheep RBC to MIC50 for Staphylococcus aureus CECT 240; method in brief: as §1
[3] = Therapeutic index, ratio of HC50 for defibrinated sheep RBC to MIC50 for Listeria monocytogenes CECT 4032; method in brief: as §1

SMILES	selectivity ratio [1]	selectivity ratio [2]	selectivity ratio [3]
CC(C)C[C@@H]1NC(=O)[C@H](CCCN)NC(=O)[C@H](C(C)C)NC(=O)[C@@H]2CCCN2C(=O)[C@@H](C2c3ccccc3-c3ccccc32)NC(=O)[C@H](CC(C)C)NC(=O)[C@H](CCCN)NC(=O)[C@H](C(C)C)NC(=O)[C@@H]2CCCN2C(=O)[C@@H](C2c3ccccc3-c3ccccc32)NC1=O (cyclo(L[X1]PV[Orn]L[X1]PV[Orn]))	> 0.1	–	–
CC(C)C[C@@H]1NC(=O)[C@H](CCCN)NC(=O)[C@H](C(C)C)NC(=O)[C@@H]2CCCN2C(=O)[C@H]2Cc3ccccc3CN2C(=O)[C@H](CC(C)C)NC(=O)[C@H](CCCN)NC(=O)[C@H](C(C)C)NC(=O)[C@@H]2CCCN2C(=O)[C@H]2Cc3ccccc3CN2C1=O (cyclo(L[dTic]PV[Orn]L[dTic]PV[Orn]))	–	> 10.2	> 6
CC(C)C[C@@H]1NC(=O)[C@H](CCCN)NC(=O)[C@H](C(C)C)NC(=O)[C@@H]2CCCN2C(=O)[C@@H](Cc2cccc3ccccc23)NC(=O)[C@H](CC(C)C)NC(=O)[C@H](CCCN)NC(=O)[C@H](C(C)C)NC(=O)[C@@H]2CCCN2C(=O)[C@@H](Cc2cccc3ccccc23)NC1=O (cyclo(L[d1Nal]PV[Orn]L[d1Nal]PV[Orn]))	> 0.1	–	–
CC(C)C[C@@H]1NC(=O)[C@H](CCCN)NC(=O)[C@H](C(C)C)NC(=O)[C@@H]2CCCN2C(=O)[C@@H](Cc2ccc3ccccc3c2)NC(=O)[C@H](CC(C)C)NC(=O)[C@H](CCCN)NC(=O)[C@H](C(C)C)NC(=O)[C@@H]2CCCN2C(=O)[C@@H](Cc2ccc3ccccc3c2)NC1=O (cyclo(L[d2Nal]PV[Orn]L[d2Nal]PV[Orn]))	> 0.2	–	–
